The test system of data set [1] is Rattus norvegicus. Description: In vivo antagonist activity at glucocorticoid receptor in Sprague-Dawley rat assessed as reduction in cortisone-induced plasma glucose levels at 30 mg/kg, po bid via gavage for 6 days pretreated for 12 hrs followed by cortisone 21-acetate treatment measured 24 hrs after last cortisone 21-acetate treatment. The class given is functional, organism-based. The method, boiled down:
(§1)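 Male Sprague Dawley rats (200-250g), 3-day vehicle baseline, groups of eight. Compound as suspension in DMSO:Tween 80:0.5% HPMC 10:0.1:89.9, oral gavage twice daily for 6 days; cortisone 21-acetate 30mg/kg s.c. daily in 1% methylcellulose. Tail-vein blood 24 h after last cortisone (12 h after last compound); glucose by clinical reagent, insulin by ultrasensitive rat ELISA.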

The subject of data set [2] is Rattus norvegicus. Description: In vivo antagonist activity at glucocorticoid receptor in Sprague-Dawley rat cortisone model of exogenous Cushing's syndrome assessed as inhibition of plasma insulin levels at 30 mg/kg, po bid via gavage for 6 days pretreated for 12 hrs followed by cortisone 21-acetate treatment measured 24 hrs after last cortisone 21-acetate treatment. In kind it is functional, organism-based. The method, boiled down:
as §1

Data set [3] addresses T1, Glucocorticoid receptor (Homo sapiens, UniProt P04150).
T1 sequence (P04150 whole entry): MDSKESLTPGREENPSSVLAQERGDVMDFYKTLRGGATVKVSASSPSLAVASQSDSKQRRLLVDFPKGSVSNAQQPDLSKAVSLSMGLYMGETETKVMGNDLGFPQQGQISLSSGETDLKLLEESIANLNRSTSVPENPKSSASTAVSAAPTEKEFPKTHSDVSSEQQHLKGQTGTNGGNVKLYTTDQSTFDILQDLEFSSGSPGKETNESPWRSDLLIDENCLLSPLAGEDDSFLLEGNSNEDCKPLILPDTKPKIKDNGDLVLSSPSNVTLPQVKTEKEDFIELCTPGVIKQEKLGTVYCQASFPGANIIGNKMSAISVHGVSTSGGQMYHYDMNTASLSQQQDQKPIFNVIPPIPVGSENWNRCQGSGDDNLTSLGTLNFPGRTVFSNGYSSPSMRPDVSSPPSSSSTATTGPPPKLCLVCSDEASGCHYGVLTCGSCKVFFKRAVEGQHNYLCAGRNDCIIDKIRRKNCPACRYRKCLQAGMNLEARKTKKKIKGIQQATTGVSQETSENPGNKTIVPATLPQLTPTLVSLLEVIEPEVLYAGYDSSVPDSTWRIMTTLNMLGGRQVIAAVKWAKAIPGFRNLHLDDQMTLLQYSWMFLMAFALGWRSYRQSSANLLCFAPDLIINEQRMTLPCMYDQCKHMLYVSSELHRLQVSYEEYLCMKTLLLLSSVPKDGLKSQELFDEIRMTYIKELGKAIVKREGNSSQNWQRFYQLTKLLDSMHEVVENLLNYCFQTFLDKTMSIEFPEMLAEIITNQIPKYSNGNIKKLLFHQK
Description: Antagonist activity at glucocorticoid receptor in human HepG2 cells assessed as inhibition of dexamethasone-induced tyrosine amino transferase activity preincubated for 30 mins followed by dexamethasone addition measured after 20 hrs. In kind it is cell-based.

The nature of data set [4]: Cmax in Sprague-Dawley CD-1 rat plasma at 3 mg/kg, po administered as cassette dose via gavage measured up to 24 hrs by LC/MS analysis. The class given is ADME, organism-based. The arrangement: dose 3 mg/kg, route oral. The essentials: (§2)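 Three male Sprague Dawley CD-1 rats (220-250g) with jugular vein catheters; three test compounds plus a reference dosed together by oral gavage, 3mg/kg each, in DMSO:0.5% methylcellulose 10:90 (0.6mg/mL per compound), 5mL/kg. Plasma sampled pre-dose and at 0.25, 0.5, 1, 2, 4, 6, 8, 24 h; LC/MS.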

The nature of data set [5]: AUC in Sprague-Dawley CD-1 rat plasma at 3 mg/kg, po administered as cassette dose via gavage measured up to 24 hrs by LC/MS analysis. In kind it is ADME, organism-based. The arrangement: time < 24 hr, dose 3 mg/kg, route oral. The method, boiled down:
as §2

Data set [6] can be described thus: Cmax in Sprague-Dawley CD-1 rat plasma at 5 mg/kg, po administered through gavage measured up to 24 hrs by LC/MS analysis. In kind it is ADME, organism-based. The arrangement: dose 5 mg/kg, route oral. The method, boiled down:
(§3)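 Jugular-catheterized male Sprague Dawley CD-1 rats (220-250g). Oral arm: five rats, 5mg/kg gavage, 1mg/mL in DMSO:0.5% methylcellulose 10:90, 5mL/kg, sampled pre-dose and 0.25-24 h. i.v. arm: three rats, 1mg/kg, 0.5mg/mL in DMSO:PEG400:propylene glycol 10:45:45, sampled pre-dose and 0.08-24 h. Plasma by LC/MS.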

The nature of data set [7]: AUC in Sprague-Dawley CD-1 rat plasma at 5 mg/kg, po administered through gavage measured up to 24 hrs by LC/MS analysis. Also on record: dose 5 mg/kg, time < 24 hr, route oral. The class given is ADME, organism-based. The method, boiled down:
as §3

The nature of data set [8]: Oral bioavailability in Sprague-Dawley CD-1 rat plasma at 5 mg/kg administered through gavage measured up to 24 hrs by LC/MS analysis. The class given is ADME, organism-based. The method, boiled down: as §3
Data set [9] can be described thus: Cmax in monkey plasma at 20 mg/kg, po measured up to 24 hrs by LC/MS analysis. The class given is ADME, organism-based, Macaca mulatta. Also on record: dose 20 mg/kg, route oral. The conditions noted are these: rhesus monkey. The method, boiled down:
(§4)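 Monkey i.v./p.o. study: oral 20mg/kg in 10% DMSO, 0.1% Tween 80, 0.5% hydroxypropylmethylcellulose in water; i.v. dose 1mg/kg.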

The nature of data set [10]: AUC in monkey plasma at 20 mg/kg, po measured up to 24 hrs by LC/MS analysis. In kind it is ADME, organism-based, Macaca mulatta. Also on record: dose 20 mg/kg, time < 24 hr, route oral. The conditions noted are these: rhesus monkey. The essentials:
as §4

Data set [11] can be described thus: Oral bioavailability in monkey plasma at 20 mg/kg measured up to 24 hrs by LC/MS analysis. The conditions noted are these: rhesus monkey. The class given is ADME, organism-based, Macaca mulatta. The essentials: as §4

Structures are written as SMILES. Active and inactive are the calls of the source. The calls are words filed in the database; no cut-off is given here.

Consider `CC#C[C@]1(O)CC[C@H]2[C@@H]3CCC4=CC(=O)CCC4=C3[C@@H](c3ccc(N(C)C)cc3)C[C@@]21C`, for which the inhibition entry in [1] and in [2] was “Active” in each case.
`Cn1ccc(S(=O)(=O)N2CCC3=Cc4c(cnn4-c4ccc(F)cc4)C[C@]3(C(=O)c3cc(C(F)(F)F)ccn3)C2)n1`: the Ki in data set [3] worked out at 6.6 nM. Also, the peak concentration (Cmax) in data set [4] is 291 ng/mL; in data set [6], 510 ng/mL. Besides, the AUC at 24 h was found to be 863 ng·h/mL in [5] and 986 ng·h/mL in data set [7]. For the same compound, the bioavailability in data set [8] stood at 68%.
In the case of `CCn1nccc1S(=O)(=O)N1CCC2=Cc3c(cnn3-c3ccc(F)cc3)C[C@]2(C(=O)c2cc(C(F)(F)F)ccn2)C1`, the Ki in [3] is 10 nM. Further, the Cmax in data set [6] was found to be 511 ng/mL; in data set [9], 20.8 ng/mL. Besides, the results for the area under the curve (AUC) at 24 h in [7] and in [10] were 1530 ng·h/mL and 193 ng·h/mL, respectively. Further, the bioavailability in [8] is 52%; in data set [11] it was 1.5%.
`Cn1nccc1S(=O)(=O)N1CCC2=Cc3c(cnn3-c3ccc(F)cc3)C[C@]2(C(=O)c2cc(C(F)(F)F)ccn2)C1`: in [3], the Ki came to 11 nM. For the same compound, the peak concentration (Cmax) in data set [4] was 239 ng/mL; in data set [6], 528 ng/mL; in data set [9] it was 16 ng/mL. Besides, the values for the area under the curve (AUC) at 24 h in [5], in data set [7] and in data set [10] were 967 ng·h/mL, 1560 ng·h/mL and 217 ng·h/mL, respectively. Further, the bioavailability in [8] stood at 62%; in data set [11], 1%.
In the case of `Cn1ncc(S(=O)(=O)N2CC[C@H]3Cc4c(cnn4-c4ccc(F)cc4)C[C@]3(C(=O)c3cc(C(F)(F)F)ccn3)C2)n1` [EXICORILANT], the Ki in [3] amounted to 12 nM. For the same compound, the peak concentration (Cmax) in [6] stood at 1260 ng/mL. For the same compound, the AUC at 24 h in [7] came to 9420 ng·h/mL. In [8], this compound displayed a bioavailability of 100%.

The term Ki denotes the dissociation constant of the complex between target and ligand, obtained from inhibition or displacement. Usually Cmax stands for the highest concentration seen after dosing. What is called AUC is concentration integrated over time. As usually defined, the bioavailability is dose-corrected exposure relative to a reference, in per cent.
